Broadly, the solubility is the dissolved amount per volume that the medium holds. In general, Cmax refers to the highest concentration seen after dosing.

The source made the active and inactive calls. The rule behind the calls is not given here.

Data set [1] has as its system Plasma. Description: Effect on cytokine profile in C57BL/6J mouse plasma assessed as IL-12p70 levels at 3 mg/kg, po by multiplex assay (reference value: 560 pg/ml). The format is functional. The procedure, abridged: (§1)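 Single oral gavage in 20% HP-β-CD to healthy C57BL/6 mice, groups of 15 at 0.3, 1, 3, 10 or 30 mg/kg. Three mice per group sacrificed at 0.5, 1, 2, 4 or 7 h. Plasma and liver cytokines by multiplex, maximum level reported, rounded to nearest multiple of 5.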

Data set [2] relates to Liver. Description: Proinflammatory activity in C57BL/6J mouse liver assessed as IL-6 levels at 10 mg/kg, po by multiplex assay (reference value: 10 pg/g). It is filed as functional.
For data set [3], the system named is Cynomolgus monkey. The data set is described as follows: Activation of monocytes in cynomolgus monkey plasma assessed as upregulation of IL1Ra levels at 1 mg/kg, po after 24 hrs by Luminex assay (reference value: 320 pg/ml). It is filed as functional, Macaca fascicularis.
Data set [4] deals with Cynomolgus monkey. Description: Activation of monocytes in cynomolgus monkey plasma assessed as upregulation of MIP1 levels at 1 mg/kg, po after 24 hrs by Luminex assay (reference value: 37 pg/ml). The format is functional, Macaca fascicularis.
Data set [5] relates to Cynomolgus monkey. The data set is described as follows: Toxicity in cynomolgus monkey assessed as induction of clinical pathology changes up to 30 mg/kg, po. The format is organism-based, Macaca fascicularis. Conditions: in vivo.
In data set [6] the test system is Cynomolgus monkey. The data set is described as follows: Proinflammatory activity in cynomolgus monkey plasma assessed as IL-6 levels at 30 mg/kg, po after 24 hrs by Luminex assay (reference value: 80 pg/ml). It is filed as functional, Macaca fascicularis.
Data set [7] in a line: Solubility of the compound in FaSSIF. It is filed as physicochemical.
The target of data set [8] is T1, TLR7 and TLR8 (Homo sapiens) (UniProt Q9NYK1+Q9NR97). Description: Agonist activity at TLR7/8 in human PBMCs assessed as reduction in extracellular viral load in human hepatocytes infected with HBV genotype C for 12 days followed by exposure to conditioned supernatant from up to 5 uM compound treated PBMCs measured after 42 days. The format is cell-based.
Data set [9] in a line: Cmax in cynomolgus monkey plasma at 30 mg/kg, po by LC-MS analysis. The format is ADME, organism-based, Macaca fascicularis. Also on record: dose 30 mg/kg, route oral. An outline of the steps:
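Healthy cynomolgus monkeys received oral doses of 1, 3, 9 and 30 mg/kg, with a 2-week wash-out between doses. Systemic compound concentrations by LC−MS at 0.25, 0.5, 1, 2, 4, 8 and 24 h postdose.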

The test system of data set [10] is TK6. Description: Genotoxicity in human TK6 cells by in vitro micronuleus test. It is filed as toxicity, cell-based. An outline of the steps: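 In vitro micronucleus test in TK-6 cells.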
A short description of data set [11]: Cmax in C57BL/6J mouse liver at 3 mg/kg, po by LC-MS analysis. The format is ADME, organism-based. Details: dose 3 mg/kg, route oral. The procedure, abridged: (§2)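 Healthy C57BL/6 mice, groups of 15, given a single oral dose (0.3, 1, 3, 10 or 30 mg/kg) in 20% HP-β-CD. Blood drawn at 0.5 h. Three mice per group sacrificed at 0.5, 1, 2, 4 or 7 h, and compound in plasma and liver measured by LC−MS. Values rounded to whole numbers.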

In data set [12] the test system is Liver. Description: Effect on cytokine profile in C57BL/6J mouse liver assessed as IFNgamma levels at 30 mg/kg, po by multiplex assay. It is filed as functional. An outline of the steps:
as §1

The target of data set [13] is T1, TLR7 and TLR8 (Homo sapiens). Description: Agonist activity at TLR7/8 in human PBMCs co-cultured with primary human hepatocytes infected with HBV genotype C for 12 days assessed as increase in MIP-1beta levels up to 5 uM measured after 42 days.
In data set [14] the test system is Cynomolgus monkey. The data set is described as follows: Activation of monocytes in cynomolgus monkey plasma assessed as upregulation of IL1Ra levels at 30 mg/kg, po after 24 hrs by Luminex assay (reference value: 320 pg/ml). It is filed as functional, Macaca fascicularis.
Data set [15] is described as follows: Cmax in C57BL/6J mouse plasma at 3 mg/kg, po by LC-MS analysis. It is filed as ADME, organism-based. Details: dose 3 mg/kg, route oral. An outline of the steps: as §2
Data set [16] deals with Plasma. The data set is described as follows: Induction of IFNalpha levels in C57BL/6J mouse plasma at 3 mg/kg, po by ELISA. The format is functional. (In general: In an ELISA, binding on a coated surface is turned into a signal by an enzyme label.)
Data set [17] deals with T2, Toll-like receptor 7 (Homo sapiens) (UniProt Q9NYK1).
T2 sequence (whole entry): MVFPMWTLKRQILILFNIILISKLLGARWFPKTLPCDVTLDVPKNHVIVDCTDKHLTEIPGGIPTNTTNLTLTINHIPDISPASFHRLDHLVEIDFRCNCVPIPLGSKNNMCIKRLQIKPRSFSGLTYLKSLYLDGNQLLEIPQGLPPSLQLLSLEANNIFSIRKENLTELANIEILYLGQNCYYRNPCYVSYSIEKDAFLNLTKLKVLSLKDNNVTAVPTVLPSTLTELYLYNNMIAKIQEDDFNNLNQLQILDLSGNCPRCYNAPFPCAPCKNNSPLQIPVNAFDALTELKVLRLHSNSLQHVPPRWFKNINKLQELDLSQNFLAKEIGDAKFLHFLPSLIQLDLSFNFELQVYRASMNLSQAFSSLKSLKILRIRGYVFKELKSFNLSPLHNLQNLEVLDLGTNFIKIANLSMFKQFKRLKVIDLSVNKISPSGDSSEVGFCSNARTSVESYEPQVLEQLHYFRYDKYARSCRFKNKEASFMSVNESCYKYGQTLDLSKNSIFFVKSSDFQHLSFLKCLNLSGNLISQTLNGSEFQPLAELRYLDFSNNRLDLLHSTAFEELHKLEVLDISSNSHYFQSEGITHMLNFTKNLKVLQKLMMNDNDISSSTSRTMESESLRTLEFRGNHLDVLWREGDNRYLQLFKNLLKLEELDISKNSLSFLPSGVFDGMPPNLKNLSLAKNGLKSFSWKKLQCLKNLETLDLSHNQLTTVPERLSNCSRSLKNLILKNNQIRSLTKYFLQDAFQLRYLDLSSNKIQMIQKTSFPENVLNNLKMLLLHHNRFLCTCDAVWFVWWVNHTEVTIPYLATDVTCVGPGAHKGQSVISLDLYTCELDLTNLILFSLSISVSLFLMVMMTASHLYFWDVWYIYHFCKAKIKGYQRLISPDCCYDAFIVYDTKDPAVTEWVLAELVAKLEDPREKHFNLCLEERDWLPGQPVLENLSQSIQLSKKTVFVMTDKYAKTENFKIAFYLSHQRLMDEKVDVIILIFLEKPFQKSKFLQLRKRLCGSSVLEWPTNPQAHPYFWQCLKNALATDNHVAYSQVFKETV
Description: Agonist activity at human TLR7 expressed in HEK293 cells assessed as induction of receptor activation incubated for 6 hrs by NF-kappaB-luciferase reporter gene assay. The format is cell-based. The procedure, abridged: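 HEK cell-based assay using a wild-type TLR7 expression vector; a parallel TLR8 vector construct served for selectivity. Results are expressed as lowest effective concentration (LEC), averaged over independent experiments where determined two or more times. A separate HEK 293 cytotoxicity (TOX) assay gave CC50 alongside.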
In general terms: A reporter such as luciferase makes a cellular process visible.

In data set [18] the test system is Cynomolgus monkey. Description: Induction of IFNalpha levels in cynomolgus monkey plasma at 1 mg/kg, po after 24 hrs by ELISA. The format is functional, Macaca fascicularis. The procedure, abridged:
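Healthy cynomolgus monkeys given single oral doses of 1, 3, 9 and 30 mg/kg, with a 2-week wash-out planned between doses. Systemic cytokine levels in plasma were sampled at 0.5, 1, 2, 4, 9 and 24 h postdose.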

Data set [19] concerns Cynomolgus monkey. Description: Activation of monocytes in cynomolgus monkey plasma assessed as upregulation of MCP1 levels at 9 mg/kg, po after 24 hrs by Luminex assay (reference value: 385 pg/ml). The format is functional, Macaca fascicularis.

As to `CCC[C@@H](CCO)Nc1nc(N)nc2c(F)cccc12`, the Activity was 330 pg/mL in data set [1]; 3450 pg/g in data set [2]; 805 pg/mL in [3]; 44 pg/mL in data set [4]; “Non-Toxic” in data set [5]; 5285 pg/mL in data set [6]. In addition, the Activity entry is “Non-Toxic” in data set [10]; 700 pg/g in data set [12]; 2970 pg/mL in data set [14]; 695 pg/mL in data set [16]; 3465 pg/mL in [18]; 8890 pg/mL in [19]. The same compound yielded a solubility in data set [7] of more than 4000 µg/mL. For the same compound, the outcome in data set [8] and in data set [13] was Active. Moreover, the Cmax in data set [9] was 2070 ng/mL; in data set [11], 385 ng/g; in [15] it was 22 ng/mL. For the same compound, the MEC in data set [17] was 0.15 µM.

Values taken from ChEMBL document CHEMBL4130635, “2,4-Diaminoquinazolines as Dual Toll-like Receptor (TLR) 7/8 Modulators for the Treatment of Hepatitis B Virus” (J Med Chem, 2018).
